Measured values published in ChEMBL document CHEMBL1153741, “Antineoplastic agents. 556. Isolation and structure of Coprinastatin 1 from Coprinus cinereus” (2010).
Values after ≈ are worked out from the molar mass of the structure shown. Active and inactive are the calls of the source. The calls are words filed in the database; no cut-off is given here.

Legend:
[1] = test system: Micrococcus luteus; assay: Antibacterial activity against Micrococcus luteus Presque Isle 456 by broth microdilution assay; assay type: functional, organism-based
Method in brief: (§1)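 Samples reconstituted in a small volume of sterile DMSO and diluted in the appropriate medium immediately before testing by established broth microdilution. MIC taken as the lowest concentration that inhibited all visible growth of the test organism (optically clear wells). Assays were repeated on separate days.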

[2] = test system: Staphylococcus aureus; assay: Antibacterial activity against Staphylococcus aureus ATCC 29213 by broth microdilution assay; assay type: functional, organism-based; method in brief: as §1
[3] = test system: Enterococcus faecalis; assay: Antibacterial activity against Enterococcus faecalis ATCC 29212 by broth microdilution assay; assay type: functional, organism-based; method in brief: as §1
[4] = test system: P388; assay: Cytotoxicity against mouse P388 cells; assay type: functional
[5] = test system: Neisseria gonorrhoeae; assay: Antibacterial activity against Neisseria gonorrhoeae ATCC 49226 by broth microdilution assay; assay type: functional; method in brief: as §1
[6] = test system: Cryptococcus neoformans; assay: Antifungal activity against Cryptococcus neoformans ATCC 90112 by broth microdilution assay; assay type: functional, organism-based; method in brief: as §1
[7] = test system: Stenotrophomonas maltophilia; assay: Antibacterial activity against Stenotrophomonas maltophilia ATCC 13637 by broth microdilution assay; assay type: functional, organism-based; method in brief: as §1
[8] = test system: Streptococcus pneumoniae; assay: Antibacterial activity against Streptococcus pneumoniae ATCC 6303 by broth microdilution assay; assay type: functional, organism-based; method in brief: as §1
[9] = test system: Escherichia coli; assay: Antibacterial activity against Escherichia coli ATCC 25922 by broth microdilution assay; assay type: functional, organism-based; method in brief: as §1
[10] = test system: Candida albicans; assay: Antifungal activity against Candida albicans ATCC 90028 by broth microdilution assay; assay type: functional, organism-based; method in brief: as §1
[11] = test system: Enterobacter cloacae; assay: Antibacterial activity against Enterobacter cloacae ATCC 13047 by broth microdilution assay; assay type: functional, organism-based; method in brief: as §1

| MIC [5] [mg/L] | SMILES | Activity [1] | Activity [2] | Activity [3] | Activity [4] | Activity [5] | Activity [6] | Activity [7] | Activity [8] | Activity [9] | Activity [10] | Activity [11] | EC50 ([4]; read-out: ED50 (the source's name)) [mg/L] |
| --- | --- | --- | --- | --- | --- | --- | --- | --- | --- | --- | --- | --- | --- |
| – | Cc1c(O)c2c(c(C)c1CCO)C[C@@](C)(CO)C2 | inactive | inactive | inactive | inactive | inactive | inactive | inactive | inactive | inactive | inactive | inactive | – |
| – | CC(=O)c1cccc2oc(=O)[nH]c12 | inactive | inactive | inactive | inactive | inactive | inactive | inactive | inactive | inactive | inactive | inactive | – |
| – | Cc1c(O)c2c(c(C)c1CCO)C[C@](C)(CO)C2 | inactive | inactive | inactive | inactive | inactive | inactive | inactive | inactive | inactive | inactive | inactive | – |
| 32 (≈ 137 µM) | C=C1[C@@H](O)[C@@H]2C[C@](C)(CO)CC2=C(C)C12CC2 [COPRINASTATIN 1] | inactive | inactive | inactive | – | – | inactive | inactive | inactive | inactive | inactive | inactive | 5.3 (≈ 22.6 µM) |
| – | C=C1[C@@H](O)[C@@H]2CC(C)(C)CC2=C(CO)C12CC2 | inactive | inactive | inactive | inactive | inactive | inactive | inactive | inactive | inactive | inactive | inactive | – |
| – | Cc1c(O)c2c(c(C)c1CCO)CC(C)(C)C2 | inactive | inactive | inactive | inactive | inactive | inactive | inactive | inactive | inactive | inactive | inactive | – |
